Strand notation (5' to 3'): a small letter for the sugar, then the base; units joined by * are phosphorothioate-linked, units joined directly phosphodiester-linked; [ ] holds rarer units or linkages, { } end groups; capitals alone tell only the bases. d = 2'-deoxy (DNA)
How the values were obtained:
[1] = test system: primary mouse BMEC monolayers; assay: Transport; format: cell-based; details: 1 μg/mL unlabeled Aβ42 added to abluminal chamber; n = 13-15/group
Outline: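 Primary mouse brain endothelial cells were isolated by enzyme digestion and Percoll gradient. They were seeded at 4 × 10^4 cells/insert on fibronectin/collagen IV-coated 0.33 cm2, 0.4 μm polyester Transwells and grown to confluence (~3 days) in DMEM/F-12 with 20% plasma-derived serum, bFGF and 500 nM hydrocortisone. Assays ran in HEPES buffer pH 7.4 with 1% BSA. Radio-iodinated Aβ42 (1 × 10^6 cpm/mL) was placed in the loading chamber, with or without unlabelled Aβ42 (1 μg/mL). TCA-precipitable counts were used to give clearance and membrane-corrected permeability (cm/min).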

LRP-1 [2] = assay: Immunohistochemistry of LRP-1 in isolated mouse brain microvessels; format: cell-based; details: isolated MBMs, 10 μg/mL, 24 h; buffer = 100%; n = 5-6 slides/group
Outline: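 Cerebral cortices from 10–12 adult male CD-1 mice, meninges removed, were homogenised in cold HEPES/dextran stock buffer. Microvessels were isolated by nylon-mesh filtration and dextran centrifugation, then kept in incubation buffer pH 7.4. They were exposed to buffer, random antisense or antisense cocktail (10 μg/mL) for 24 h. Vessels were heat-fixed, fixed in 3.7% formaldehyde and Triton-permeabilised, then stained overnight at 4°C with anti-LRP-1 antibody (10 μg/mL). Mean fluorescence was measured from 5–6 […]/group.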

LRP-1 [3] = molecular target: LRP-1 (Mus musculus, UniProt Q91ZX7); assay: Inhibition by RAP of brain-to-blood efflux of i.c.v. I-Aβ42; format: in vivo; details: n = 9/group
LRP-1 (Mus musculus, UniProt Q91ZX7), sequence (Q91ZX7 20-4545): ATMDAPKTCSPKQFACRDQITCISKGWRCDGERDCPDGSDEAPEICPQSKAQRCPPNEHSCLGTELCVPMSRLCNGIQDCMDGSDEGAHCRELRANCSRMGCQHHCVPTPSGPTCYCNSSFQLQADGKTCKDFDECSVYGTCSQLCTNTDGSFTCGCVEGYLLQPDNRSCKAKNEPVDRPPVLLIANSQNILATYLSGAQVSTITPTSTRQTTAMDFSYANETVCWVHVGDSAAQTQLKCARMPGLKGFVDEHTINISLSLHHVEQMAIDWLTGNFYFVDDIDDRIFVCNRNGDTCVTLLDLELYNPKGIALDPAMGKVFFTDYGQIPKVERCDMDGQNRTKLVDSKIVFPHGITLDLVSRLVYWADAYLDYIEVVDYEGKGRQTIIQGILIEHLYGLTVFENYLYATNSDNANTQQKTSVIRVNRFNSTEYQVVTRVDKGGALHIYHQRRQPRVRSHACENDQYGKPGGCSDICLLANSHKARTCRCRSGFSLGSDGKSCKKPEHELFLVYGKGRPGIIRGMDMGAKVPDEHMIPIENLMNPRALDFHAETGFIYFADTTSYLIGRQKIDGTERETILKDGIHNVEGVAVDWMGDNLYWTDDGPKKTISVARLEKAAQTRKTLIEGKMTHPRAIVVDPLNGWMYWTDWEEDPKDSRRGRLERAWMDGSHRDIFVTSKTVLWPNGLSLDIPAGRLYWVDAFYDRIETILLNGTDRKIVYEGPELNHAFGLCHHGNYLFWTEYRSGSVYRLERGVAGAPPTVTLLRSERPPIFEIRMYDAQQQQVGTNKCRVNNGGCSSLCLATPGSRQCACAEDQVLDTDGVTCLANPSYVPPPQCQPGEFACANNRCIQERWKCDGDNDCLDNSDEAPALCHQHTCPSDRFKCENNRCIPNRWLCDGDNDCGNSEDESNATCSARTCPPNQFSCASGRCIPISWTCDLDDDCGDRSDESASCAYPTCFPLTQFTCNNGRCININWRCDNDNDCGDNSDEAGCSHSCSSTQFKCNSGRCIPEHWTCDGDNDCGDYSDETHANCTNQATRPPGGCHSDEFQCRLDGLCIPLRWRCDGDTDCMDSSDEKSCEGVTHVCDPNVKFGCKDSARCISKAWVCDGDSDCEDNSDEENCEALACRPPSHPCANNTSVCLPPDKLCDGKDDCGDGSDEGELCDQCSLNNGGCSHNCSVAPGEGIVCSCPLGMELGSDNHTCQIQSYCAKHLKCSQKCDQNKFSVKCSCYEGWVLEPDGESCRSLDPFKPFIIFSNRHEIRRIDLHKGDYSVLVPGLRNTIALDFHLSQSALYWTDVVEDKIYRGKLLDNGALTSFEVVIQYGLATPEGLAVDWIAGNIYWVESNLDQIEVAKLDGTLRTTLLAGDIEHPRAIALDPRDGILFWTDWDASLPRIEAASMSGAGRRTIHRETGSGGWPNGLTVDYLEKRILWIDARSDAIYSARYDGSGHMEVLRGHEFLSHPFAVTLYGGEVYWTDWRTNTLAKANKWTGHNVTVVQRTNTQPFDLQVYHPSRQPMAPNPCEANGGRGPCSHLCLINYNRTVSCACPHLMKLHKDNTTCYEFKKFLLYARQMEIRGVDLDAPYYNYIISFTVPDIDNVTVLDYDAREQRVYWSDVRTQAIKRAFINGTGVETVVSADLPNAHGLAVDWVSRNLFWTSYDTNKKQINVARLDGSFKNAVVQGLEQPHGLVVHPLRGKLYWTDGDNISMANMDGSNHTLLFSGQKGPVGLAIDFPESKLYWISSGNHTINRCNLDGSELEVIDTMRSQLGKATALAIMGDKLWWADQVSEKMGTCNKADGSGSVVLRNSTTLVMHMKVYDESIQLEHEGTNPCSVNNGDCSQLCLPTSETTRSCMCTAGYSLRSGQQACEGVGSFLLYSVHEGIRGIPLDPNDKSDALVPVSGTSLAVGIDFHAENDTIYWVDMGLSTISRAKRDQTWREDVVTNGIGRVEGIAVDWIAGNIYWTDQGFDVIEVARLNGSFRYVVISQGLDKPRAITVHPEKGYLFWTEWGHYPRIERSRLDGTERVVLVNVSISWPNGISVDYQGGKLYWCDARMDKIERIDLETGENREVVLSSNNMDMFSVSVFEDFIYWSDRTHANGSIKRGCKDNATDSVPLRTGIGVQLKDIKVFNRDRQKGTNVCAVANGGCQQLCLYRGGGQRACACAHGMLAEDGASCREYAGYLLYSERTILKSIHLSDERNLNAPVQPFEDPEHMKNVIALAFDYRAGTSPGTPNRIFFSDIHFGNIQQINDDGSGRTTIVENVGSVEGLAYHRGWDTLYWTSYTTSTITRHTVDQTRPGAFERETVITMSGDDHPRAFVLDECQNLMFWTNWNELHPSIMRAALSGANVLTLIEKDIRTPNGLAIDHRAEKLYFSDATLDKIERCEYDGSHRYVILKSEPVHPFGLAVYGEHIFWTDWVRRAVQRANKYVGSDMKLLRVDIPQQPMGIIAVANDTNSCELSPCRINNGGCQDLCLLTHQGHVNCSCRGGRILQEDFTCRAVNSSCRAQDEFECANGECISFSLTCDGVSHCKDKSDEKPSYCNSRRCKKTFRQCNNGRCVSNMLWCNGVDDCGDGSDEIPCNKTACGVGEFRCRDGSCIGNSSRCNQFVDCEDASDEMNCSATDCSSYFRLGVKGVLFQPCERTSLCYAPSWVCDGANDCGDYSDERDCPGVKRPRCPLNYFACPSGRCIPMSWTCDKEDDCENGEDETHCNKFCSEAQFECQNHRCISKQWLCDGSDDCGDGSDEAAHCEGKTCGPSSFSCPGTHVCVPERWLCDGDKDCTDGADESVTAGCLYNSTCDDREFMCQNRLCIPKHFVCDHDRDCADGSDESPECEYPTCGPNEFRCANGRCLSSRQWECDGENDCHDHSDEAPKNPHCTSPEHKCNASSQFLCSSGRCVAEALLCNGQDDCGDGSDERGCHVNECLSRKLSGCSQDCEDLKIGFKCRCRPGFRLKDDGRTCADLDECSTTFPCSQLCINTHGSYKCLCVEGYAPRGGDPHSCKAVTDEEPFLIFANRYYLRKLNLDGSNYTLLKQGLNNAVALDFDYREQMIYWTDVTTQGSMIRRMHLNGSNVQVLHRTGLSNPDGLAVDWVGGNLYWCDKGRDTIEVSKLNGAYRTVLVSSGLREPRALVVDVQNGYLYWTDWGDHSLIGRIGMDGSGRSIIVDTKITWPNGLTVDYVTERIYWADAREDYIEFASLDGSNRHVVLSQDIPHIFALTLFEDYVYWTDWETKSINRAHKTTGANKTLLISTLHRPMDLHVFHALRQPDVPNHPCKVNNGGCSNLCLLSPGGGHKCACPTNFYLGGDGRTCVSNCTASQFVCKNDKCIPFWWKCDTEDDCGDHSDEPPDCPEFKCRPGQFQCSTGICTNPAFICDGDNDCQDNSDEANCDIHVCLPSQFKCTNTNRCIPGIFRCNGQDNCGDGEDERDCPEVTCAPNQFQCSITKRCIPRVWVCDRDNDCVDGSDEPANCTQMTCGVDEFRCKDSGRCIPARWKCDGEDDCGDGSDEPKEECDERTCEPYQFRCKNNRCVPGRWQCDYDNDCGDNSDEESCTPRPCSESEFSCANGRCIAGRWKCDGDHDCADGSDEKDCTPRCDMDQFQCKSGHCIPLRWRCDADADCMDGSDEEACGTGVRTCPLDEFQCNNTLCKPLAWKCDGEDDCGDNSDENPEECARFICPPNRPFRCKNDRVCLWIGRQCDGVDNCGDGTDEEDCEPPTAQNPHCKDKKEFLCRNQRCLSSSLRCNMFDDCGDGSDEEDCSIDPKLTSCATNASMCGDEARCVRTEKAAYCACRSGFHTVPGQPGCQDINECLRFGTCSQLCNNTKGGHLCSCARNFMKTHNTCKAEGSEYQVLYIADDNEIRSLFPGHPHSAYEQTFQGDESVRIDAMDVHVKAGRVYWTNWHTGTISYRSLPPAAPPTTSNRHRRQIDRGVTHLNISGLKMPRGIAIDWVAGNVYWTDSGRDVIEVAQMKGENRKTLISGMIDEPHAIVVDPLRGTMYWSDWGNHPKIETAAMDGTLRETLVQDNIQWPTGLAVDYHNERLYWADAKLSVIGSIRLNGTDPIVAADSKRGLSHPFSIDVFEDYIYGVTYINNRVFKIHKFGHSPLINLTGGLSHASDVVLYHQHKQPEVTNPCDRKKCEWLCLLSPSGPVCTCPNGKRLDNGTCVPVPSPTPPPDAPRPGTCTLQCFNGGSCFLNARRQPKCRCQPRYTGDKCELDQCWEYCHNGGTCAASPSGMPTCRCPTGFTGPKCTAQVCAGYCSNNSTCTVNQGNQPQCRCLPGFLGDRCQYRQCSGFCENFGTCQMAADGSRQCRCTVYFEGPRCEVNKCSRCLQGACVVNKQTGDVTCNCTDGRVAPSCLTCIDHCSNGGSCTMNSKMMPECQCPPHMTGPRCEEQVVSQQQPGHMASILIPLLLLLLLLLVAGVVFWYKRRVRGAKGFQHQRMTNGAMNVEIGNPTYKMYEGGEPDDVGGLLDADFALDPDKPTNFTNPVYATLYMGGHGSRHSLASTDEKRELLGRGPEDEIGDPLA

[4] = Saturability of brain uptake for cocktail ODNs; format: in vivo; details: 10 μg/mouse unlabeled PS-ODN i.v., brain/serum ratio at 30 min; n = 8-9/group
Outline: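 Labelled 19mer or 23mer (5 × 10^5 cpm/200 μl lactated Ringer's–1% BSA) was given i.v. with or without 10 μg/mouse of the corresponding unlabelled phosphorothioate oligonucleotide. Brain and serum were collected 30 min after injection. Results were expressed as brain/serum ratios.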

[5] = In vivo brain-to-blood efflux rate of i.c.v. P-Olg; parameters: species or system mouse; details: after i.c.v. injection, 5 × 10^3 cpm/μl, 2-20 min; n = 2-3 mice/time point
Outline: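 Oligonucleotide was kinase-labelled, ethanol-precipitated, stored at −70°C and used within 48 h. After i.c.v. injection into anaesthetised mice, animals were decapitated at 2, 5, 10 or 20 min and brain radioactivity counted. The t = 0 level came from urethane-overdosed mice. Log % injected dose was plotted against time, and the slope (efflux rate) was obtained by linear regression. n = 2–3 mice/time point.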

Substance | brain uptake on co-administration of unlabeled PS-ODN (saturability) [4] | half-time clearance from brain [5] | further results
Aβ42: 42 amino acid murine Aβ (Bachem), unlabeled, used as competitor of I-Aβ42 transport |  |  | abluminal-to-luminal transport of I-Aβ42 (saturability) [1]: significantly (p < 0.01) inhibited
random antisense: 21mer (Random) control PS-ODN 5′-(_P=S)GAGAAGGTTGTGTGATCTTCA, no sequence homology with any mouse genes (antisense dG*dA*dG*dA*dA*dG*dG*dT*dT*dG*dT*dG*dT*dG*dA*dT*dC*dT*dT*dC*dA) |  |  | mean fluorescent intensity (LRP-1 immunofluorescence) (LRP-1 [2]): 111.14%
receptor-associated protein [RAP] |  |  | brain-to-blood efflux of i.c.v. administered I-Aβ42 (LRP-1 [3]): inhibits
P-19mer: 19mer (Anti-LRP1) phosphorothioate ODN 5′-(_P=S)TGATTTGGTCTCTGCAGGC-3′, directed at an LRP-1 coding region (nt 559–541) (antisense dT*dG*dA*dT*dT*dT*dG*dG*dT*dC*dT*dC*dT*dG*dC*dA*dG*dG*dC) | not significantly decreased | 231.5 min | 
P-23mer: 23mer (Anti-LRP1) phosphorothioate ODN 5′-(_P=S)GTGTGGGCCGATGCAAACAGCAG-3′, designed to bind the translation start site (nt 442–418) (antisense dG*dT*dG*dT*dG*dG*dG*dC*dC*dG*dA*dT*dG*dC*dA*dA*dA*dC*dA*dG*dC*dA*dG) | significantly decreased | 47.8 min | 
